By IC50 is commonly meant the concentration that gives 50% inhibition.

The nature of data set [1]: Cytotoxicity against HEK293 cells assessed as growth inhibition at 40 uM relative to control. Type of data set: cell-based. As to conditions: human, read-out: GI.
For data set [2], the system named is Plasmodium falciparum. Nature of the data set: Antimalarial activity against chloroquine-sensitive Plasmodium falciparum 3D7 assessed as reduction in parasite rowth incubated for 72 hrs by DAPI staining based fluorescence assay. The format is functional, organism-based. The note with it: 3D7, 72 h.
In data set [3] the test system is Plasmodium falciparum. Nature of the data set: Antimalarial activity against chloroquine-resistant Plasmodium falciparum Dd2 assessed as reduction in parasite growth incubated for 72 hrs by DAPI staining based fluorescence assay. The format is functional, organism-based. As to conditions: Dd2, 72 h.
The subject of data set [4] is Hepacivirus hominis. Briefly: Inhibition of (CAG)33/FF/HCV/Ren.pA51 mRNA cap-dependent translation assessed as reduction in firefly level at […] after 60 mins by dual luciferase reporter gene assay.
The subject of data set [5] is Hepacivirus hominis. Nature of the data set: Inhibition of (CAG)33/FF/HCV/Ren.pA51 mRNA cap-independent translation assessed as reduction in renilla level at […] after 60 mins by dual luciferase reporter gene assay. On the technique in general: In a reporter assay the amount or activity of a reporter protein is the signal.
Data set [6] relates to Plasmodium falciparum. Nature of the data set: Antimalarial activity against chloroquine-sensitive Plasmodium falciparum 3D7 assessed as reduction in parasite growth at 20 uM incubated for 72 hrs by DAPI staining based fluorescence assay. The format is functional, organism-based. The method, boiled down: (§1)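 Asexual P. falciparum 3D7 growth read by a high-content imaging assay. Each compound was tested at one concentration: 20 μM for line 1 and 40 μM for line 2. The value is percentage growth inhibition. The 20 μM values are the mean of at least two independent measurements.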

In data set [7] the test system is Plasmodium falciparum. Briefly: Antimalarial activity against chloroquine-resistant Plasmodium falciparum Dd2 assessed as reduction in parasite growth at 20 uM incubated for 72 hrs by DAPI saining based fluorescence assay. The format is functional, organism-based. In outline: (§2)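 P. falciparum Dd2 (chloroquine-resistant) growth read by high-content imaging. Isolates were screened at a single 40 μM concentration, and some were also given at 20 μM. Values are percentage growth inhibition, as the mean of at least two independent measurements.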

Data set [8] concerns Plasmodium falciparum. Nature of the data set: Antimalarial activity against chloroquine-resistant Plasmodium falciparum Dd2 assessed as reduction in parasite growth at 40 uM incubated for 72 hrs by DAPI staining based fluorescence assay. Type of data set: functional, organism-based. In outline: as §2
For data set [9], the system named is Plasmodium falciparum. Briefly: Antimalarial activity against chloroquine-sensitive Plasmodium falciparum 3D7 assessed as reduction in parasite growth at 40 uM incubated for 72 hrs by DAPI staining based fluorescence assay. The format is functional, organism-based. The method, boiled down:
as §1

Data set [10] has as its system HEK293. Briefly: Cytotoxicity against HEK293 cells. The note with it: Homo sapiens. The format is cell-based.
Data set [11] concerns Plasmodium falciparum 3D7. Nature of the data set: Selectivity ratio of IC50 for HEK293 cells to IC50 for antimalarial activity against Plasmodium falciparum 3D7. As to conditions: human, HEK293 cells versus Plasmodium falciparum 3D7.

Activity calls are given as the source filed them. The calls are words filed in the database; no cut-off is given here.

On to `O=C1C[C@@H](c2ccccc2)Oc2c(Cc3ccccc3O)c(O)c(Cc3ccccc3O)c(O)c21` [DICHAMANETIN], for which the inhibition at 40 µM in data set [1] turned out to be 75%. For the same compound, the IC50 in [2] turned out to be 9.3 µM; in data set [3], 6.7 µM.
With `O=c1cc(-c2ccccc2)oc2cc(O)cc(O)c12`, the inhibition entry in [4] and in data set [5] was “inactive” each time. Moreover, the result in data set [6] and in data set [7] was Active.
Turning to `CC(C)=CCC[C@@H](C)[C@H]1C[C@H](O)[C@@]2(C)C3=CC[C@H]4C(C)(C)[C@@H](O)CC[C@]4(C)C3=CC[C@]12C`, the result in data set [8] and in [9] was inactive.
Take `O=C1C[C@@H](c2ccccc2)Oc2c(Cc3ccccc3O)c(O)cc(O)c21`: the result in [6] and in data set [7] was Active.
For the compound `O=C1C[C@@H](c2ccccc2)Oc2cc(O)c(Cc3cccc(O)c3O)c(O)c21`, the inhibition result in data set [4] and in data set [5] was “inactive” throughout. Besides, the outcome in data set [6] and in data set [7] was Active.
With `COC(=O)/C=C/C(=O)C[C@H](O)COC(=O)c1ccccc1`, the inhibition entry in data set [4] and in data set [5] was “inactive” in each case. For the same compound, in data set [1], the inhibition at 40 µM was 100%. Further, the IC50 is 1.4 µM in data set [2] and 4.1 µM in data set [3].
For `O=C1C[C@@H](c2ccccc2)Oc2c(Cc3cccc(O)c3O)c(O)c(Cc3cccc(O)c3O)c(O)c21`, the inhibition result in data set [4] and in data set [5] was “inactive” in each case. Further, the outcome in data set [8] and in data set [9] was inactive.
As for `O=C1C[C@@H](c2ccccc2)Oc2cc(O)cc(O)c21`, the outcome in [8] and in data set [9] was inactive.
`C[C@@](O)(COC(=O)/C=C/c1ccccc1)[C@H](O)COC(=O)c1ccccc1`: the result in [8] and in data set [9] was inactive.
In the case of `CC(=O)O[C@@H](/C=C1/C=CC(=O)O1)COC(=O)c1ccccc1`, the IC50 in data set [2] was 4.8 µM; in data set [10] it was 11.8 µM; in data set [3], 6.7 µM. Further, the selectivity ratio in [11] was 3.
As for `O=c1cc(-c2ccccc2)oc2c(Cc3cccc(O)c3O)c(O)cc(O)c12`, the inhibition result in data set [4] and in data set [5] was “inactive” throughout. Further, the outcome in data set [6] and in data set [7] was Active.
Take `O=C1C=C/C(=C/[C@H](O)CO)O1`: in [2], the IC50 was 10.5 µM.
In the case of `O=C1C[C@@H](c2ccccc2)Oc2cc(O)c(Cc3ccccc3O)c(O)c21`, the result in [6] and in data set [7] was Active.
As for `O=C1C=C/C(=C/[C@H](O)COC(=O)c2ccccc2)O1`, the inhibition entry in data set [4] and in data set [5] was “inactive” in each case. Also, the IC50 in data set [2] is 3.7 µM.
